What was measured:
[1] = target: T1, Adrenergic receptor alpha-2 (Rattus norvegicus, UniProt P22086+P19328+P22909); experiment: Binding affinity against Alpha-2 adrenergic receptor in rat cortex using [3H]RX-821002 as the radioligand.; assay type: tissue-based, Brain
T1 sequence (P22086 whole entry): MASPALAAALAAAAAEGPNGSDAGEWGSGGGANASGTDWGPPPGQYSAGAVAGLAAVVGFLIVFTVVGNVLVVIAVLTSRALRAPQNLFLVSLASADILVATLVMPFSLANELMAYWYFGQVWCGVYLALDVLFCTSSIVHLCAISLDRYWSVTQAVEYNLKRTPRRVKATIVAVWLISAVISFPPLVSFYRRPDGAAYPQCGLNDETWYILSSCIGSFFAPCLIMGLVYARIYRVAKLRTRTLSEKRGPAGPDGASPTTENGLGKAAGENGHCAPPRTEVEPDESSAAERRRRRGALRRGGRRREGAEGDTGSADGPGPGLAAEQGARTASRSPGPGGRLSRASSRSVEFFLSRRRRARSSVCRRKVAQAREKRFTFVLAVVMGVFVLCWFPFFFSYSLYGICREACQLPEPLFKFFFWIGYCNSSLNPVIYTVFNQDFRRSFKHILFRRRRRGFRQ
T1 sequence (P19328 whole entry): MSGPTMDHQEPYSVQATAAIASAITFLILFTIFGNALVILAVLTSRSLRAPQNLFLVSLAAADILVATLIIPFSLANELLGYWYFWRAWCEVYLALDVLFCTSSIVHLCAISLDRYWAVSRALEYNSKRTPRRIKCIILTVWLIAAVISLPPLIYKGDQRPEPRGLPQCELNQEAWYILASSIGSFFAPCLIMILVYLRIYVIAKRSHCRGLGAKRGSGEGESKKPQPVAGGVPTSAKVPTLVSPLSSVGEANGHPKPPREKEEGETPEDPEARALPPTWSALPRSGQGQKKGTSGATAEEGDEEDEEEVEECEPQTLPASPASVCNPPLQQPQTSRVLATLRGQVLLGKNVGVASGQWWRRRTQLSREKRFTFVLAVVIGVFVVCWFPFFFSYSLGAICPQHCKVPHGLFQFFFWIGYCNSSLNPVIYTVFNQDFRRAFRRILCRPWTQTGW
T1 sequence (P22909 whole entry): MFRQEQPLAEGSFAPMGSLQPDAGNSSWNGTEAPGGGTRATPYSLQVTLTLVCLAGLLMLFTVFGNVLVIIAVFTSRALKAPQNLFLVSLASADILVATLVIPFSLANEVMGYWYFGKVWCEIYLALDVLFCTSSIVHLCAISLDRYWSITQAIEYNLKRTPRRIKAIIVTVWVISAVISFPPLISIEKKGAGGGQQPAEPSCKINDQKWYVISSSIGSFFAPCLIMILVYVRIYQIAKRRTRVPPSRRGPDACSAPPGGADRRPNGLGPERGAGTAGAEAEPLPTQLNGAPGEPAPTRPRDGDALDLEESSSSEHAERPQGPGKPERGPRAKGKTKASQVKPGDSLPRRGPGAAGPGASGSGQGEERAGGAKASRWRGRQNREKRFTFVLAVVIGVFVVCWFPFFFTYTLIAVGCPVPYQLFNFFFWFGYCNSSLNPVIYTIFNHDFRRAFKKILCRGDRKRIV
In short: (§1)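 Binding by the Jackson et al. method. 5-HT1A used [3H]OH-DPAT on rat hippocampus. α1 used [3H]prazosin, α2 [3H]RX821002 and β [3H]dihydroalprenolol, all on rat cortex. D1 used [3H]SCH-23390 on rat striatum. D2 used [3H]raclopride on LtkhD2A cell membranes.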

D(2) dopamine receptor = D(2) dopamine receptor (Homo sapiens, UniProt P14416); experiment: Binding affinity against Dopamine receptor D2 from cell LtkhD2A membranes using [3H]raclopride as the radioligand.; in short: as §1
Sequence of D(2) dopamine receptor (P14416 whole entry): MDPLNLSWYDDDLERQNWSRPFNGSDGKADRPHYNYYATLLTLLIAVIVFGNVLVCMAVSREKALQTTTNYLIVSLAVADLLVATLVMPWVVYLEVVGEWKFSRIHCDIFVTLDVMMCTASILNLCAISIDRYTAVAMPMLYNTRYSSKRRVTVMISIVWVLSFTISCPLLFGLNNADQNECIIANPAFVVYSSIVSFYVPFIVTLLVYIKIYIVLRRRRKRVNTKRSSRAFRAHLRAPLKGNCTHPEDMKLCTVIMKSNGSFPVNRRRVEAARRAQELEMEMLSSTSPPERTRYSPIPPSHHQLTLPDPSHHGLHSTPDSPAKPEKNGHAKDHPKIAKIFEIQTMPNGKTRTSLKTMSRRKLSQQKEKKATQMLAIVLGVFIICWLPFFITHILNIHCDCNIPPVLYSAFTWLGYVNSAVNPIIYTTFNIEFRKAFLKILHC

D(1A) dopamine receptor = D(1A) dopamine receptor (Rattus norvegicus, UniProt P18901); experiment: Binding affinity against Dopamine receptor D1 in rat striatum using [3H]-SCH- 23390 as the radioligand.; assay type: tissue-based; in short: as §1
Sequence of D(1A) dopamine receptor (P18901 whole entry): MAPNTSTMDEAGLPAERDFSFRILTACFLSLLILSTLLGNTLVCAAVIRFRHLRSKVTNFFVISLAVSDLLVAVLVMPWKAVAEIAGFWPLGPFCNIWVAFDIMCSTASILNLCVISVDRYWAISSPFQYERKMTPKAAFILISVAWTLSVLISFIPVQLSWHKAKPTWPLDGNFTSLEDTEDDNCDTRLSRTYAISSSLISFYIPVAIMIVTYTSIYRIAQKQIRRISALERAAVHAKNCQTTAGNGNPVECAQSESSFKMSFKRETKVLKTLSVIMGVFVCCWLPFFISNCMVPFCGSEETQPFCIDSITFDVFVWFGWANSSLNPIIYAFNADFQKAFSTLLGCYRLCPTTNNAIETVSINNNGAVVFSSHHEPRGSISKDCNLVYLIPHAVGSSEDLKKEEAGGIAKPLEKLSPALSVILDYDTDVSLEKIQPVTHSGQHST

[2] = target: T2, 5-hydroxytryptamine receptor 2C (Rattus norvegicus, UniProt P08909); experiment: Binding affinity against 5-hydroxytryptamine 2C receptor from rat cortex using [3H]mesulergine as the radioligand.; assay type: tissue-based
T2 sequence (P08909 whole entry): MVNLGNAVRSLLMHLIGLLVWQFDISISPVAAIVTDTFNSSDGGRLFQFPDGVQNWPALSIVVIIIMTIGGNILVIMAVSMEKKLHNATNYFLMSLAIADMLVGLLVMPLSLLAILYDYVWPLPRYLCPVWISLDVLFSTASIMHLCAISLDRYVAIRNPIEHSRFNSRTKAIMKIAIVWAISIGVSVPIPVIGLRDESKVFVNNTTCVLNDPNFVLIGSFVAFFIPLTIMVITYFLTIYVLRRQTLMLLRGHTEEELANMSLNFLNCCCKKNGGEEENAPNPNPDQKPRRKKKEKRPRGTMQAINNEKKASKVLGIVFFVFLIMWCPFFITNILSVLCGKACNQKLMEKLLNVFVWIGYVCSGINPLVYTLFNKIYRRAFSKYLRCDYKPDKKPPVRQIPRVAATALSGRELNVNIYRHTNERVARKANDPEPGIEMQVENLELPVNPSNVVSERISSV
In short: (§2)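 Binding by the Johansson et al. method. 5-HT2A used [3H]ketanserin and 5-HT2C used [3H]mesulergine, both on rat cortex. 5-HT6 and 5-HT7 used [3H]-5-HT on CHO cell membranes expressing the rat receptors.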

[3] = target: 5-hydroxytryptamine receptor 2A (Rattus norvegicus, UniProt P14842); experiment: Binding affinity against 5-hydroxytryptamine 2A receptor from rat cortex using [3H]ketanserin as the radioligand.; in short: as §2
Sequence of 5-hydroxytryptamine receptor 2A (P14842 whole entry): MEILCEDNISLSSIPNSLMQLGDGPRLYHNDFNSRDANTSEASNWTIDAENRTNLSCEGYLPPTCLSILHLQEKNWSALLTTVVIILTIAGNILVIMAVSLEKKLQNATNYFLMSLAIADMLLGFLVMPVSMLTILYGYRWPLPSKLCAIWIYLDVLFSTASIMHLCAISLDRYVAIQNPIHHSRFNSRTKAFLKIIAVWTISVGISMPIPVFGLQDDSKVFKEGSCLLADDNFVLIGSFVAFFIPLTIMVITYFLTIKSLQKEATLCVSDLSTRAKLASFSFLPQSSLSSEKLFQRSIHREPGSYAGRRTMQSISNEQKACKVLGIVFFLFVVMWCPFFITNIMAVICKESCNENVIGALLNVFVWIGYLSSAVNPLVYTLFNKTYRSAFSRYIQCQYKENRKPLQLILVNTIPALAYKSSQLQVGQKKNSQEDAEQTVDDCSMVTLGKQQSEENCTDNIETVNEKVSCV

Ki [1] | Ki (D(2) dopamine receptor) | Ki (D(1A) dopamine receptor) | Ki [2] | Ki [3] | SMILES
> 10 µM | > 10 µM | > 10 µM | > 10 µM | > 10 µM | C1=C(CN2CCOCC2)COc2c1cccc2OC[C@H]1CNCCO1.CS(=O)(=O)O
> 10 µM | > 10 µM | > 10 µM | > 10 µM | > 10 µM | C1=C(CN2CCOCC2)COc2c1cccc2OC[C@@H]1CNCCO1.Cl
